Experimental data published in ChEMBL document CHEMBL1147572, “Synthesis, SAR, and antitumor properties of diamino-C,N-diarylpyrimidine positional isomers: inhibitors of lysophosphatidic acid acyltransferase-beta” (Bioorg Med Chem Lett, 2004).

What was measured:
DU-145 = assay: In vitro inhibitory activity against DU 145 cell line proliferation; assay type: functional, cell-based; conditions: Homo sapiens
In short: (§1)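 Cell proliferation measured with a CyQuant fluorescent DNA-dye kit, following the method of an earlier report.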

K562 = assay: In vitro inhibitory activity against K-562 cell line proliferation; assay type: functional, cell-based; conditions: Homo sapiens; in short: as §1
[1] = target: T1, 1-acyl-sn-glycerol-3-phosphate acyltransferase beta (Homo sapiens, UniProt O15120); assay: Inhibitory activity against Lysophosphatidic acid acyltransferase-beta expressed in Sf9 insect cell membranes
T1 sequence (O15120 whole entry): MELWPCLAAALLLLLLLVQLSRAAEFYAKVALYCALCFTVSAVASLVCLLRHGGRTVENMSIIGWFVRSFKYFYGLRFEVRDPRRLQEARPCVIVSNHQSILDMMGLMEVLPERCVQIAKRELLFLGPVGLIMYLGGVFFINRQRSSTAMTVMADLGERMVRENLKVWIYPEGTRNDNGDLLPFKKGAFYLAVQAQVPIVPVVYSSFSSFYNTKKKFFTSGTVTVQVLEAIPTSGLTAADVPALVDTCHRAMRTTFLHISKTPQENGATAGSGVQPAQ
In short: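 LPAAT-β overexpressed in Sf9 insect cell membranes. Enzyme activity read colorimetrically with DTNB (5,5'-dithiobis(2-nitrobenzoic acid)).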

Mus musculus = assay: Tumor growth delay against Lewis lung tumor LL2 cell line at 100 mg/kg q1d*4 intravenously in mice; conditions: route intravenous
[2] = test system: Lewis lung carcinoma cell line; assay: In vitro inhibitory activity against murine Lewis lung tumor LL2 cell line; assay type: functional, cell-based; conditions: Mus musculus
[3] = target: T2, 1-acyl-sn-glycerol-3-phosphate acyltransferase alpha (Homo sapiens) (UniProt Q99943); assay: Inhibitory activity against lysophosphatidic acid acyltransferase-alpha at 40 uM concentration
T2 sequence (whole entry): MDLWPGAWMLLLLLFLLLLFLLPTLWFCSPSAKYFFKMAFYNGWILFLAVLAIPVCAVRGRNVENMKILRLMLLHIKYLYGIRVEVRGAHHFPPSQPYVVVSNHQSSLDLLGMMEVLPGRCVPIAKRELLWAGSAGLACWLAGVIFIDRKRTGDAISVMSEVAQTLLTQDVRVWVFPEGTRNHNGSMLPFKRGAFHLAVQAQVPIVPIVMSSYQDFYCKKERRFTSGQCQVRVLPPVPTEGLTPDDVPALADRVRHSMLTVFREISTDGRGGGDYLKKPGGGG
In short: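 LPAAT-α overexpressed in Sf9 insect cell membranes in the same way. Activity read colorimetrically with DTNB. Inhibition recorded at 40 μM.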

| SMILES | IC50 (DU-145) [nM] | IC50 (K562) [nM] | IC50 [1] [nM] | IC50 [2] [nM] | inhibition [3] [%] | TGD (Mus musculus) [days] |
| --- | --- | --- | --- | --- | --- | --- |
| COc1ccc(Cl)cc1-c1cc(N)nc(Nc2ccc3c[nH]nc3c2)n1 | > 10000 | > 10000 |  |  |  |  |
| Cc1ccc(O)cc1-c1cc(Nc2ccc(Cl)cc2)nc(N)n1 |  |  | 8300 |  |  |  |
| CCOc1ccc(Cl)cc1-c1cc(Nc2cccc([N+](=O)[O-])c2)nc(N)n1 | > 1000 | 450 | 640 |  |  |  |
| COc1ccc(Cl)cc1-c1cc(N)nc(Nc2ccc(Br)cc2)n1 | > 10000 | 3000 | 2300 |  |  |  |
| Cc1ccc(F)cc1-c1cc(Nc2ccc(Cl)cc2)nc(N)n1 | > 1000 | 250 | 150 |  |  |  |
| CCOc1ccc(Br)cc1-c1cc(Nc2ccc(C(=N)N)cc2)nc(N)n1 |  |  | > 5000 |  |  |  |
| CCOc1ccc(Br)cc1-c1cc(Nc2ccc(C(=O)O)cc2)nc(N)n1 |  |  | 2700 |  |  |  |
| CCOc1ccc(Br)cc1-c1cc(Nc2ccc(CC(=O)NO)cc2)nc(N)n1 | > 1000 | > 1000 | 400 |  |  |  |
| CCOc1ccc(Cl)cc1-c1cc(Nc2ccc(CCCO)cc2)nc(N)n1 | > 1000 | > 1000 |  |  |  |  |
| COc1ccc(Cl)cc1-c1cc(N)nc(Nc2ccc(Cl)cc2)n1 | > 10000 | 3000 | 7000 |  |  |  |
| CCOc1ccc(Br)cc1-c1cc(Nc2ccc(CC(=O)O)cc2)nc(N)n1 | > 1000 | > 1000 | 210 |  |  |  |
| CCOc1ccc(Br)cc1-c1cc(Nc2ccc(C(N)=O)cc2)nc(N)n1 |  |  | 750 |  |  |  |
| Nc1nc(Nc2ccc(Cl)cc2)cc(-c2cc(Br)ccc2O)n1 | > 1000 | > 1000 |  |  |  |  |
| Nc1nc(Nc2ccc(Cl)cc2)cc(-c2cc(Cl)ccc2O)n1 |  |  | 10000 |  |  |  |
| CCOc1ccc(Br)cc1-c1cc(Nc2ccc(/C(C)=N\OC)cc2)nc(N)n1 | > 1000 | > 1000 | 970 |  |  |  |
| COc1ccc(Cl)cc1-c1nc(N)cc(Nc2ccc3c[nH]nc3c2)n1 | > 10000 | 5500 |  |  |  |  |
| CCOc1ccc(Br)cc1-c1cc(Nc2ccccc2)nc(N)n1 | > 1000 | 260 | 120 |  |  |  |

Second part, led by results:

| IC50 (DU-145) [nM] | IC50 (K562) [nM] | IC50 [1] [nM] | IC50 [2] [nM] | inhibition [3] [%] | SMILES | TGD (Mus musculus) [days] |
| --- | --- | --- | --- | --- | --- | --- |
| > 1000 | 700 |  |  |  | CCOc1ccc(Br)cc1-c1cc(Nc2ccc(C(=O)NO)cc2)nc(N)n1 |  |
| > 1000 | 350 | 720 |  |  | CCOc1ccc(Br)cc1-c1cc(Nc2cccc(C#N)c2)nc(N)n1 |  |
| 70 | < 12 |  |  |  | CCOc1ccc(Cl)cc1-c1cc(Nc2ccc(Cl)cc2)nc(N)n1 |  |
| 350 | 180 |  |  |  | CCOc1ccc(Cl)cc1-c1cc(Nc2ccc([N+](=O)[O-])cc2)nc(N)n1 |  |
| > 1000 | > 1000 | 580 |  |  | CCOc1ccc(Cl)cc1-c1cc(Nc2ccc(CC(=O)O)cc2)nc(N)n1 |  |
| 200 | < 100 |  |  |  | CCOc1ccc(Cl)cc1-c1cc(Nc2ccc3c[nH]nc3c2)nc(N)n1 |  |
| 120 | 60 | 22 |  |  | Cc1ccc(Cl)cc1-c1cc(Nc2ccc(Cl)cc2)nc(N)n1 |  |
| 500 | 150 |  |  |  | COc1ccc(Cl)cc1-c1cc(Nc2ccc(Cl)cc2)nc(N)n1 |  |
| 100 | 70 |  |  |  | Cc1ccc(Br)cc1-c1cc(Nc2ccc(Cl)cc2)nc(N)n1 |  |
| 190 | < 100 |  |  |  | Nc1nc(Nc2ccc(Cl)cc2)cc(-c2cc(Cl)ccc2Cl)n1 |  |
| 250 | 150 | 28 |  |  | COc1ccc(Cl)cc1-c1cc(Nc2ccc(Br)cc2)nc(N)n1 |  |
| 110 | 70 |  |  |  | Cc1ccc(Br)cc1-c1cc(Nc2ccc(Br)cc2)nc(N)n1 |  |
| 90 | 50 |  |  |  | CCOc1ccc(Br)cc1-c1cc(Nc2ccc(C(C)=O)cc2)nc(N)n1 |  |
| 400 | 200 | 610 |  |  | Cc1ccc(Cl)cc1-c1cc(Nc2cccc(Br)c2)nc(N)n1 |  |
| < 50 | < 50 | 84 |  |  | CCOc1ccc(Br)cc1-c1cc(Nc2ccc(/C(C)=N\O)cc2)nc(N)n1 |  |
| 130 | 60 |  |  |  | Cc1ccc(Cl)cc1-c1cc(Nc2ccc(Br)cc2)nc(N)n1 |  |
| 230 | 140 | 140 | 160 |  | Cc1ccc(Cl)cc1-c1cc(Nc2ccc(C(F)(F)F)cc2)nc(N)n1 | 6 |
| 80 | 50 | 16 |  | 50 | CCOc1ccc(Br)cc1-c1cc(Nc2ccc(Cl)cc2)nc(N)n1 |  |
| 1000 | 250 |  |  |  | COc1ccc(Cl)cc1-c1cc(Nc2ccc3c[nH]nc3c2)nc(N)n1 |  |
| 40 | < 12 |  |  |  | CCOc1ccc(Cl)cc1-c1cc(Nc2ccc(CO)cc2)nc(N)n1 |  |
| 800 | 150 |  |  |  | COc1ccc(Cl)cc1-c1nc(N)cc(Nc2ccc(Br)cc2)n1 |  |
| 5000 | 750 | 7000 |  |  | COc1ccc(Cl)cc1-c1nc(N)cc(Nc2ccc(Cl)cc2)n1 |  |
| 500 | 200 | 91 |  |  | CCOc1ccc(Br)cc1-c1cc(Nc2ccc(B(O)O)cc2)nc(N)n1 |  |
| 400 | 70 | 17 |  |  | CCOc1ccc(Br)cc1-c1cc(Nc2ccc(C#N)cc2)nc(N)n1 |  |
| 70 | < 50 |  |  |  | CCOc1ccc(Cl)cc1-c1cc(Nc2ccc(CCO)cc2)nc(N)n1 |  |
